Experimental findings from ChEMBL document CHEMBL2380204, “Discovery of a new HIV-1 inhibitor scaffold and synthesis of potential prodrugs of indazoles” (Bioorg Med Chem Lett, 2013) are described below.

Each structure is given as a SMILES string. ≈ marks a conversion by molar mass, not a printed value.

In data set [1] the test system is Plasma. The data set is described as follows: Prodrug activation in 80% phosphate buffered human plasma assessed as compound remaining after 40 mins at pH 7.4. The class given is cell-free. As to conditions: pH 7.4, 40 min. The procedure, abridged: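 Incubated in phosphate-buffered 80% human plasma at pH 7.4 and 37 °C. Percent of compound remaining measured at 40 min, along with time-dependent formation of the parent indazole.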

Data set [2] in a line: Aqueous solubility in phosphate buffer at pH 7.4. Type of data set: physicochemical. The gist of the method: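 Aqueous solubility measured in phosphate buffer at pH 7.4 as a preliminary screen. Reported in µM.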
Data set [3] in a line: Chemical stability in phosphate buffer after 40 mins at pH 7.4. The class given is physicochemical. As to conditions: pH 7.4, 40 min. The procedure, abridged: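 Compound incubated in phosphate buffer at pH 7.4 and 37 °C for 40 min. Hydrolysis monitored.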
Data set [4] is described as follows: Therapeutic index, ratio of TC50 for human MT4 cells to EC50 for Human immunodeficiency virus 1 NL43 infected in human MT4 cells. Type of data set: cell-based. As to conditions: read-out: TI. The gist of the method: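 Index calculated as TC50/EC50. TC50 and EC50 are each the mean of two experiments.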
Data set [5] relates to Human immunodeficiency virus 1. The experiment in a line: Antiviral activity against 0.0005 MOI Human immunodeficiency virus 1 NL43 infected in human MT4 cells assessed as protection against virus-induced cytopathicity after 4 days by WST1 assay. The class given is functional, organism-based. Conditions: Human immunodeficiency virus 1, NL43, MT4, 96 h. The procedure, abridged:
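Antiviral EC50 defined as 50% effective concentration. Values are the mean of two experiments, with SD normally under 20%.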

Data set [6] in a line: Cytotoxicity against human MT4 cells by WST1 assay. Type of data set: cell-based. Conditions: read-out: TC50 (the source's name). The gist of the method:
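TC50 defined as 50% toxic concentration. Values are the mean of two experiments, with SD normally under 20%.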

The nature of data set [7]: Metabolic stability in mouse liver microsomes after 40 mins by LC-MS/MS analysis. The class given is ADME, Microsome. Conditions: read-out: Stability. In general terms: Liver microsomes are a subcellular fraction often used to study metabolism.

On to `O=C(O)c1ccccc1C(=O)OCn1ncc2cc(Nc3ncc(-c4ccc(Cl)cc4)o3)ccc21`, for which the Stability entry in data set [1] is “Stable”. This compound registered a solubility in data set [2] of 66 µM (≈ 32.3 µg/mL).

With `O=C(O)CCC(=O)OCn1ncc2cc(Nc3ncc(-c4ccc(Cl)cc4)o3)ccc21`, the results for the Stability entry in data set [3] and in data set [1] were “Stable” and 35%, respectively. For the same compound, in data set [2], the concentration in solution (solubility) was 60 µM (≈ 26.5 µg/mL).

As for `O=[N+]([O-])c1ccc(N2CCCC(Nc3ccc4[nH]ncc4c3)C2)c(F)c1` (configuration not stated), the selectivity ratio in data set [4] came out at 10. For the same compound, the EC50 in data set [5] is 13 µM.

With `COc1cccc(-c2nc(Nc3ccc4[nH]ncc4c3)c3c(F)cccc3n2)c1`, the selectivity ratio in data set [4] was found to be 10. The concentration giving a half-maximal response (EC50) in data set [5] is 11 µM.

Regarding `O=C(NCc1ccc([N+](=O)[O-])cc1F)Nc1ccc2[nH]ncc2c1`, the selectivity ratio in data set [4] came out at 15. Further, the EC50 in data set [5] was 6 µM.

`c1ccc(-c2cnc(Nc3ccc4[nH]ncc4c3)o2)cc1`: the CC50 in data set [6] was over 90 µM. Also, the selectivity ratio in data set [4] was over 45. The EC50 in data set [5] was found to be 2 µM. In data set [7], the remaining at 40 min stood at 9%.

Consider `Clc1ccccc1-c1cnc(Nc2ccc3[nH]ncc3c2)o1`, for which the CC50 in data set [6] is over 100 µM. For the same compound, the selectivity ratio in data set [4] is over 11. The EC50 in data set [5] turned out to be 9 µM.

For `Clc1cccc(-c2cnc(Nc3ccc4[nH]ncc4c3)o2)c1`, in data set [6], the CC50 is over 100 µM. Also, the selectivity ratio in data set [4] was over 1.9. The EC50 in data set [5] was determined as 54 µM.

As for `Clc1ccc(-c2cnc(Nc3ccc4[nH]ncc4c3)o2)cc1`, the CC50 in data set [6] is over 90 µM. In data set [4], the selectivity ratio was over 30. Further, the EC50 in data set [5] was determined as 3 µM. The remaining at 40 min in data set [7] was determined as 83%. The compound further displayed a solubility in data set [2] of 0.2 µM (≈ 0.0621 µg/mL).

For the compound `COc1ccccc1-c1cnc(Nc2ccc3[nH]ncc3c2)o1`, the CC50 in data set [6] is over 100 µM. For the same compound, the selectivity ratio in data set [4] is over 1. In addition, the EC50 in data set [5] is 100 µM.

Take `COc1cccc(-c2cnc(Nc3ccc4[nH]ncc4c3)o2)c1`: in data set [6], the CC50 is over 90 µM. In addition, the selectivity ratio in data set [4] is over 45. The EC50 in data set [5] turned out to be 2 µM.

With `COc1ccc(-c2cnc(Nc3ccc4[nH]ncc4c3)o2)cc1`, the CC50 in data set [6] is over 100 µM. Moreover, the selectivity ratio in data set [4] was over 1. Besides, in data set [5], the EC50 is 100 µM.

`c1cc2[nH]ncc2cc1Nc1ncc(-c2ccc3c(c2)OCO3)o1`: the CC50 in data set [6] came out at 83 µM. Moreover, the selectivity ratio in data set [4] was determined as 31. Moreover, the EC50 in data set [5] amounted to 2.7 µM.

Regarding `COc1cc(-c2cnc(Nc3ccc4[nH]ncc4c3)o2)ccc1Cl`, the CC50 in data set [6] stood at 80 µM. The selectivity ratio in data set [4] was found to be 53. Also, the EC50 in data set [5] was found to be 1.5 µM.

For the compound `Clc1ccc(-c2cnc(Nc3ccc4[nH]ncc4c3)o2)cc1Cl`, in data set [6], the CC50 is over 100 µM. For the same compound, the selectivity ratio in data set [4] was over 2.9. Further, the EC50 in data set [5] came out at 35 µM.

For `COc1ccc(-c2cnc(Nc3ccc4[nH]ncc4c3)o2)cc1OC`, the CC50 in data set [6] turned out to be 21 µM. Also, the selectivity ratio in data set [4] came to 50. Besides, in data set [5], the concentration giving a half-maximal response (EC50) came to 0.42 µM.

The term solubility denotes the concentration that dissolves in the medium under given conditions. A higher solubility goes with much dissolved substance. The EC50 is the concentration needed to bring the measured effect to its halfway point.
